Test results as given in PMC6482435 (Biochemistry, 2019).
One block for each molecule: values may come before it.

Columns and labels:
Experiment in all cases: Yeast-based OR sensor, GFP dose-response
Type in all cases: cell-based
OR2A7 = molecular target: T1, OR2A7 (Homo sapiens, UniProt Q96R45); settings: for OR-dependent activation, conclusion in words: OR2A7 vs no OR control; for EC50: GFP expression, 4 h, 0-1000 μM chemical, 1% DMSO
T1 sequence (Q96R45 1-310): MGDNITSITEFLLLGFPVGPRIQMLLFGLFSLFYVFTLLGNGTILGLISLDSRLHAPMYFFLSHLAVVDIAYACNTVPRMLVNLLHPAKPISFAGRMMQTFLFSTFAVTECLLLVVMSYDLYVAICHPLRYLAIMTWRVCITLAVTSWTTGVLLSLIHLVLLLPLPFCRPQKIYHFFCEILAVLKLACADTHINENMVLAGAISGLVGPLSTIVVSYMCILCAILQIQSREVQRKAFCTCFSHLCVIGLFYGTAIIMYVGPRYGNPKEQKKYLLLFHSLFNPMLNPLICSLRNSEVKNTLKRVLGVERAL
Outline: (§1)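 Yeast-codon-optimized human OR in S. cerevisiae PPY140 (Δfar1 Δste2 Δsst2) with PFIG1-eGFP reporter. Cells pre-grown 18 h at 15 °C in SD(HL–), exposed to test compound 0–1000 μM final, 1% DMSO, 4 h at 30 °C. Flow-cytometric geometric mean GFP, 10000 cells; triplicate; two-tailed t test vs DMSO; empty-vector strain run same day; EC50 from dose-response fit.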

OR2T4 = molecular target: T2, OR2T4 (Homo sapiens, UniProt Q8NH00); settings: for OR-dependent activation, conclusion in words: OR2T4 vs no OR control; for increase in the signal after activation: OR2T4, dose-response curve, compared to DMSO control; for EC50: GFP expression, 4 h, 0-1000 μM chemical, 1% DMSO; for increase in percent GFP expression compared to the no receptor control: OR2T4 vs empty-vector control strain
T2 sequence (Q8NH00 1-348): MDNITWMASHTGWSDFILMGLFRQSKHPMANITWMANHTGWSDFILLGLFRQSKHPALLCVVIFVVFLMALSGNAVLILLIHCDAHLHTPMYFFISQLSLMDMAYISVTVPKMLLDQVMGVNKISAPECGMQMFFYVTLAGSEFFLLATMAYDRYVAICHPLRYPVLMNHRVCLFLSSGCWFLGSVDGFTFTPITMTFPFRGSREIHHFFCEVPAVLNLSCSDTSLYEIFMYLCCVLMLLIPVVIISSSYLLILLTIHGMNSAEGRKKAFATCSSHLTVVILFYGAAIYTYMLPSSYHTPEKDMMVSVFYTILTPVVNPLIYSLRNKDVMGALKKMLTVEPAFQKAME
Outline: as §1

OR51B5 = molecular target: T3, OR51B5 (Homo sapiens, UniProt Q9H339); settings: for increase in the signal after activation: OR51B5, dose-response curve, compared to DMSO control
T3 sequence (Q9H339 1-312): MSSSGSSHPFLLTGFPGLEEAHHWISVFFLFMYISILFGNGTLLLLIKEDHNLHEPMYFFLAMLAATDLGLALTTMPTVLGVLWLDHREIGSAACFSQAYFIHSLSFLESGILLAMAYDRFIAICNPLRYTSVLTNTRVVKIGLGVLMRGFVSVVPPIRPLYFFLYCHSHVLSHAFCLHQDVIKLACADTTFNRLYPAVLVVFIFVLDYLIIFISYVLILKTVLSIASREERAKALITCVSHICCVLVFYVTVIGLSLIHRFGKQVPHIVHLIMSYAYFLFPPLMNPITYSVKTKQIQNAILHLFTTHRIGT
Outline: as §1

OR2L13 = molecular target: T4, OR2L13 (Homo sapiens, UniProt Q8N349); settings: OR2L13, dose-response curve, compared to DMSO control
T4 sequence (Q8N349 1-312): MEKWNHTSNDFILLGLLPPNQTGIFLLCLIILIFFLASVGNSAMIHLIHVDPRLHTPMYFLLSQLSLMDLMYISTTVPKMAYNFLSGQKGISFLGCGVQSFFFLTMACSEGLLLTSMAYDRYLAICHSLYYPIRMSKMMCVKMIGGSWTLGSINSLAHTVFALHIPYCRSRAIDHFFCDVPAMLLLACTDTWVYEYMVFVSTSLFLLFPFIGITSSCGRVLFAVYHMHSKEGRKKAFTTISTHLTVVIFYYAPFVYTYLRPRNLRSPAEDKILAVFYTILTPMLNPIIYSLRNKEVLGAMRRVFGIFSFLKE
Outline: as §1

OR2A42 = molecular target: T5, OR2A42 (Homo sapiens, UniProt Q8NGT9)
T5 sequence (Q8NGT9 1-310): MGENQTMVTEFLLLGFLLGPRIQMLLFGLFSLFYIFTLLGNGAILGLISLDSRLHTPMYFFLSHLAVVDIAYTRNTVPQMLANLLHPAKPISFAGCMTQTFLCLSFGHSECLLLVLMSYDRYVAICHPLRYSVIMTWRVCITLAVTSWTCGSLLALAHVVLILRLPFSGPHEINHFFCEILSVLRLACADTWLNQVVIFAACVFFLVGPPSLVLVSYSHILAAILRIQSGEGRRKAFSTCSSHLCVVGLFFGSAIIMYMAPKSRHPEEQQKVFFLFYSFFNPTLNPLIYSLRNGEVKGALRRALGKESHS
Outline: as §1

OR2W3 = molecular target: T6, OR2W3 (Homo sapiens, UniProt Q7Z3T1)
T6 sequence (Q7Z3T1 1-314): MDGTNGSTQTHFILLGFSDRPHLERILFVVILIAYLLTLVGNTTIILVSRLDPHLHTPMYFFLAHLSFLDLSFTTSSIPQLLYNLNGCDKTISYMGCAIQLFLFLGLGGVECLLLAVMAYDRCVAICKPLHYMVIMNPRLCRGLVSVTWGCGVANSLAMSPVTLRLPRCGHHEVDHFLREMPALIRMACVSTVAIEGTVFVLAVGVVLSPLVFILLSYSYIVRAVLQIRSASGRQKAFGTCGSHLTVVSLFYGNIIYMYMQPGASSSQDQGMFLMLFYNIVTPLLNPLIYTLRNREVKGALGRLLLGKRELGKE
Outline: as §1

OR10S1 = molecular target: T7, OR10S1 (Homo sapiens, UniProt Q8NGN2)
T7 sequence (Q8NGN2 1-331): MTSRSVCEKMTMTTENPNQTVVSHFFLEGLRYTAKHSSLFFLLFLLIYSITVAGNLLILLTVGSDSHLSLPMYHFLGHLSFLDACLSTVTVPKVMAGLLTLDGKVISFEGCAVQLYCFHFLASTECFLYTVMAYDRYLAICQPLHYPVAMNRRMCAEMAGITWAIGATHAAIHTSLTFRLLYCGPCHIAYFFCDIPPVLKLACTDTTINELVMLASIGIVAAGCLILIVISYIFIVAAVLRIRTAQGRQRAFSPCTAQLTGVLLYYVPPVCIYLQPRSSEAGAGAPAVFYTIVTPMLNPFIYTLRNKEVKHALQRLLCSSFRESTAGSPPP
Outline: as §1

Compound: CC(C)(C)c1ccccc1 [TBB, tert-butylbenzene]
- OR-dependent activation, conclusion in words (OR2A7): not OR dependent
- OR-dependent activation, conclusion in words (OR2T4): not OR dependent

Compound: CCCCCCCCCCCC(=O)O [dodecanoic, lauric acid]
- increase in the signal after activation (OR51B5): > 2 fold

Compound: CCCCCCCCCCCCO [dodecanol, 1-dodecanol]
- increase in the signal after activation (OR2L13): > 2 fold

Compound: CC(C)=CCC/C(C)=C/CC/C(C)=C/CO [farnesol]
- EC50 (OR2A7; OR2A7 yeast sensor): do not fit a dose–response curve
- increase in the signal after activation (OR2T4): > 2 fold
- OR-dependent activation, conclusion in words (OR2T4): not a ligand
- EC50 (OR2T4; OR2T4 yeast sensor): could not be fitted
- EC50 (OR51B5; EC50, OR51B5 yeast sensor, GFP expression, 4 h, 0-1000 μM chemical, 1% DMSO): 181 µM
- increase in the signal after activation (OR51B5): > 2 fold
- OR-dependent activation, conclusion in words (OR51B5; OR51B5, on/off behavior of the response): nonspecifically activates GFP expression
- increase in percent GFP expression compared to the no receptor control (OR51B5; OR51B5 vs empty-vector control strain): 3 fold
- increase in the signal after activation (OR2A42; OR2A42, dose-response curve, compared to DMSO control): 2 fold
- OR-dependent activation, conclusion in words (OR2A42; OR2A42 vs no OR control): not a ligand
- EC50 (fit to dose-response equation) (OR2A42; OR2A42 yeast sensor, GFP expression): could not be fitted
- EC50 (fit to dose-response curve) (OR2W3; OR2W3 yeast sensor, GFP expression, Figure S6): do not fit a dose–response curve

Compound: CC(C)=CCC/C(C)=C\CO [nerol]
- signal after activation (in words) (OR2W3; OR2W3, dose-response curve, Figure S1): did not result in a significant increase in the signal after activation

Compound: CCCCCCCCC=O [nonanal]
- increase in the signal after activation (OR10S1; OR10S1, dose-response curve, compared to DMSO control): > 2 fold
- OR-dependent activation, conclusion in words (OR10S1; OR10S1 vs no OR control): the no OR control shows a similar increase in GFP expression

Further lines, results first:

- increase in the signal after activation (OR2T4): > 2 fold
- increase in percent GFP expression compared to the no receptor control (OR2T4): 2.3 fold
- OR-dependent activation, conclusion in words (OR2T4): confirmed ligand
- increase in the signal after activation (OR2L13): > 2 fold
Compound: CCCCCCCCCCC=O [undecanal]

- EC50 (OR2A7; EC50, OR2A7 yeast sensor): 412 µM
- increase in the signal after activation (OR2A7; OR2A7, dose-response curve, compared to DMSO control): > 2 fold
- increase in percent GFP expression compared to the no receptor control (OR2A7; OR2A7 vs empty-vector control strain): 2.3 fold
- OR-dependent activation, conclusion in words (OR2A7): confirmed ligand
- EC50 (OR2T4; EC50, OR2T4 yeast sensor): 659 µM
- increase in the signal after activation (OR2T4): > 2 fold
- maximal level of GFP expression of OR2T4, higher than that of OR2A7 (OR2T4; OR2T4 relative to OR2A7): 63%
- increase in percent GFP expression compared to the no receptor control (OR2T4): 3 fold
- OR-dependent activation, conclusion in words (OR2T4): confirmed ligand
Compound: CC1=CCC2CC1C2(C)C (stereo not drawn) [α-pinene, alpha-pinene]

- weaker response than with α-pinene (OR2A7; OR2A7, response relative to α-pinene): 18%
Compound: C=C1CCC2CC1C2(C)C (stereo not drawn) [β-pinene, beta-pinene]
